Screening results from PubChem.
Compounds with a hit are over-represented: about 2.1% of the library has one in this group of screens.
MC4R antag cAMP: human MC4R antagonism in cAMP assay; MC4R-expressing cells, MTII-stimulated cAMP, LANCE TR-FRET; inhibition, % at 6.5 µM; 0.48% of 360,000 active;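 active means inhibition above its plate's cutoff, the mean of tested wells on that plate plus 3 SD, cut at about 29% in these data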;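 further: 0% = Melanotan II alone and 100% = Melanotan II plus saturating MCL0020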
Target sequence (P32245 whole entry, looked up): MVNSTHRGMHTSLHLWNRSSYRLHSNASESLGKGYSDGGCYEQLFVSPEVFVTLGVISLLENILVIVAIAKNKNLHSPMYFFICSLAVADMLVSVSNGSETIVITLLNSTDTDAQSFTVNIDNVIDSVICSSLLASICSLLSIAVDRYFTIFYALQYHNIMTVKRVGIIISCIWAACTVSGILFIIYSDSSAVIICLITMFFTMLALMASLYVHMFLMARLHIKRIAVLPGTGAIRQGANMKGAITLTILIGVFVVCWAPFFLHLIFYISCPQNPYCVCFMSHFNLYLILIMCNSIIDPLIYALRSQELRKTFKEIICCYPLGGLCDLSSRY
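Material: U2OS-MC4R stable cell line | Reagent: Melanotan II challenge after compound preincubation | Doses: One concentration, 6.5 µM nominal | Incubation: 30-min compound preincubation, 1-h Melanotan II challenge, 1-h detection, room temperature | Signal: TR-FRET cAMP assay | Replicates: One well per compound, no replicates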
MC4R barr agon: agonists of human melanocortin 4 receptor (MC4R) beta-arrestin. P32245. U2OS MC4R beta-arrestin complementation, luminescence; percent of melanotan II response, DMSO zero. activation, % at 8.9 µM. 0.98% of 360,000 active;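 active means activation above a per-plate cutoff, the mean activation of sample wells on that plate plus 3 SD, cut at about 8% in these data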
F508del corr: correctors of CFTR F508del function in bronchial epithelial cells; CFBE cells, YFP halide quenching; stimulated with forskolin plus potentiator P3; % fluorescence drop versus neutral controls; activity (quench increase), % at 7.58 µM; 0.36% of 350,000 active;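 active means mean added fluorescence quench of at least 8% versus neutral control, with both replicates also reaching 8%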;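 further: cells transiently co-express mutant CFTR-F508del with the halide-sensitive YFP; corrector assay measuring rescue of mutant channel to the surface after 24 h compound exposure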
SMARCA2 activ: activators of SMARCA2 function; MG213 cells, MMTV-luciferase reporter, dexamethasone, overnight; activation, % at 9.1 µM; 1% of 370,000 active; AID 652017; in the data active means activation above about 7.8%;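 further: 0% = vehicle wells and 100% = reference activator wells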
SMARCA2 conf: SMARCA2 activation, confirmation screen; MG213 cells, MMTV-luciferase with dexamethasone, luminescence, overnight; MG213 cells expressing E1A, Rb sequestered; DMSO wells 0%, reference activator 100%; 30% of 3,500 active; shares compounds with SMARCA2 activ; activation, % at 9.1 µM;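 active means activation above its plate's cutoff, the mean activation of tested wells plus 3 SD, cut at about 7.9% in these data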
GAL4-VP16 Luc: activates GAL4-VP16 luciferase, flagging SMARCA2 activator hits; shares compounds with SMARCA2 activ; HEK293 GAL4-VP16 pG5luc reporter, luciferase luminescence; scaled: DMSO wells 0%, SAHA wells 100%; activation, % at 9.1 µM; 41% of 3,500 active; AID 686939;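 active means activation above the solvent-only control well mean plus 3 SD, averaged across control plates, cut at about 5.2% in these data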
Numbers without * were called inactive; . = not tested or not shown.

SMILES	MC4R antag cAMP	MC4R barr agon	F508del corr	SMARCA2 activ	SMARCA2 conf	GAL4-VP16 Luc
N[C@@H](Cc1ccc(N(CCCl)CCCl)cc1)C(=O)O	-1.0	1.0	1.9	2.5	.	.
O=c1[nH]sc2cc(F)ccc12	-5.5	-2.5	-3.9	13.2*	10.7*	0.5
COC(=O)[C@@H]1[C@@H](CO)[C@@H]2Cn3c(ccc(-c4cccc(C(=O)N(C)C)c4)c3=O)[C@H]1N2CC1CC1	.	.	-0.7	.	.	.
COC(=O)[C@H]1[C@H](CO)[C@H]2Cn3c(ccc(C4=CCCCC4)c3=O)[C@@H]1N2C(=O)NC(C)C	.	.	-0.3	.	.	.
CCCN1[C@@H]2Cn3c(ccc(-c4ccc(F)cc4)c3=O)[C@H]1[C@@H](C(=O)OC)[C@@H]2CO	.	.	2.3	.	.	.
COc1cc2c3cc1Oc1cc(ccc1O)C[C@@H]1c4c(cc(OC)c(O)c4Oc4ccc(cc4)C[C@H]3N(C)CC2)CCN1C	4.8	0.6	-2.8	10.1*	16.2*	1.5
O=C1c2ccccc2-c2cc3ccccc3cc21	4.6	2.5	2.6	7.8	.	.
ClCCN(CCCl)c1ccc(-n2cnc3c(Cl)ncnc32)cc1	27.4	-3.5	-7.2	16.1*	-2.7	-0.1
COC(=O)[C@@H]1[C@@H](CO)[C@@H]2Cn3c(ccc(-c4ccccc4F)c3=O)[C@H]1N2Cc1cccnc1	.	.	-0.1	.	.	.
Cc1ccc2c(c1)NP(=S)(Oc1ccccc1)N2 (stereo not drawn)	1.5	-1.6	-2.7	10.3*	1.2	2.6
CN(C)C(=S)SSC(=S)N(C)C	-5.3	-2.1	0.8	15.3*	-15.2	15.5*
CN(C)C(=O)Oc1cccc2c(OC(=O)N(C)C)cccc12	5.9	-1.7	.	-2.6	.	.
O=C(NC1CN2CCC1CC2)c1cc(-c2ccc(Cl)cc2)nc2ccccc12 (stereo not drawn)	.	.	.	10.6*	2.0	1.9
CC(=O)Nc1ccc(S(=O)(=O)N2Cc3cnnn3-c3ccccc3C2C#N)cc1 (stereo not drawn)	8.7	0.1	-1.1	9.7*	-1.1	1.2
CCC1CCCCN1CC(=O)c1ccc(OC(F)F)cc1 (stereo not drawn)	15.8	-0.6	.	14.0*	-3.6	1.1
COc1ccc(N2C(=O)CC(N3CC=C(c4ccccc4)CC3)C2=O)cc1 (stereo not drawn)	7.8	0.4	1.7	11.1*	-1.0	0.7
COC(=O)[C@H]1[C@H](CO)[C@H]2Cn3c(ccc(C4=CCCC4)c3=O)[C@@H]1N2S(=O)(=O)c1cn(C)cn1	.	.	0.0	.	.	.
COc1ccc2c(c1)NP(=S)(Oc1ccccc1)N2 (stereo not drawn)	0.8	1.9	1.0	6.5	.	.
CN(C(=O)Oc1cccc2ccccc12)C1C=CCC1 (stereo not drawn)	10.9	0.6	-1.8	9.9*	4.5	4.0
O=C(Cc1cccnc1)N1CCCCN2[C@H](C1)[C@H](c1ccc(C#CC3(O)CCCC3)cc1)[C@@H]2CO	.	.	-2.4	.	.	.
COc1cccc(-n2c(CN3CCOCC3)nc3ccc([N+](=O)[O-])cc3c2=O)c1	9.7	-2.5	-2.3	11.0*	4.7	0.6
N#CC1(c2ccccc2)CCN(C2CC(=O)N(c3ccc(F)cc3)C2=O)CC1 (stereo not drawn)	-4.7	0.3	.	-1.8	.	.
COc1ccc2c(c1)/C(=C/c1cnc[nH]1)C(=O)N2	-20.6	-2.3	.	17.3*	10.7*	2.4
COc1cc2c3cc1Oc1c(OC)c(OC)cc4c1[C@H](Cc1ccc(cc1)Oc1cc(ccc1O)C[C@H]3N(C)CC2)N(C)CC4	0.3	-1.0	-1.1	7.2	.	.
COc1ccc(OC(=O)N(C)C[C@@H]2OCc3ccccc3-c3c(n(C)c4ccccc34)C(=O)N([C@@H](C)CO)C[C@@H]2C)cc1	.	.	1.8	.	.	.
CC=Cc1ccc2n(c1=O)C[C@@H]1[C@@H](CO)[C@H](C(=O)OC)[C@H]2N1CC1CC1 (mixture of isomers)	.	.	0.2	.	.	.
O=C1c2ccccc2-c2cccc3cccc1c23	15.3	6.1	-5.7	8.6*	9.5*	2.2
CCCNC(=O)[C@H]1[C@H](CO)[C@H]2Cn3c(cccc3=O)[C@H]2N1CC	.	.	-0.4	.	.	.
